RanGTP-Imp inh – inhibitors of RanGTP-importin-beta interaction, primary screen, biochemical, FRET, CFP-Ran, YFP-importin-beta, homogeneous | inhibition, % (concentration not given with the values) | hit rate 1.1% among 300,000 | AID 2216 | cell-free CFP-Ran/YFP-importin-beta FRET ratio;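 active = more than half of the replicate wells show a fall in the fluorescence ratio signal beyond about 16%, limit read from the data, passing the limit was not always enough; inconclusive = exactly half of the replicate wells pass the set limit; inactive = fewer than half of replicates pass the limit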;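 also: 0% = DMSO wells and 100% = Ran loaded with GDP instead of GTP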
Runt-SMMHC FRET – Runt domain-CBFb-SMMHC interaction inhibition. hit rate 0.74% among 220,000. inhibition, % at 20 µM. Cerulean-Runt/Venus-CBFb-SMMHC FRET ratio 530/480, 1 h;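 active = mean inhibition across duplicate retests at 20 µM reaching about 50%, limit read from the data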;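 also: 0% = DMSO wells and 100% = wells with excess untagged CBFb-SMMHC; inhibitors lower the FRET ratio by blocking Runt binding to CBFb-SMMHC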
Wee1 stabilizer – blocks degradation of human Wee1 kinase. reporter increase, % at 5 µM. HeLa Luc-Wee1K328M stability, luciferase luminescence; 100% = proteasome inhibitor MG132 effect. P30291. hit rate 1.2% among 220,000;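 active = activation above the mean of all tested compounds plus 3 SD, set per screening run, cut at about 8.8% in these data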;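 also: cells exposed to compound for 20 h before luminescence read; 0% = DMSO alone and 100% = MG132 at 30 µM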
Target sequence (P30291 whole entry K328M): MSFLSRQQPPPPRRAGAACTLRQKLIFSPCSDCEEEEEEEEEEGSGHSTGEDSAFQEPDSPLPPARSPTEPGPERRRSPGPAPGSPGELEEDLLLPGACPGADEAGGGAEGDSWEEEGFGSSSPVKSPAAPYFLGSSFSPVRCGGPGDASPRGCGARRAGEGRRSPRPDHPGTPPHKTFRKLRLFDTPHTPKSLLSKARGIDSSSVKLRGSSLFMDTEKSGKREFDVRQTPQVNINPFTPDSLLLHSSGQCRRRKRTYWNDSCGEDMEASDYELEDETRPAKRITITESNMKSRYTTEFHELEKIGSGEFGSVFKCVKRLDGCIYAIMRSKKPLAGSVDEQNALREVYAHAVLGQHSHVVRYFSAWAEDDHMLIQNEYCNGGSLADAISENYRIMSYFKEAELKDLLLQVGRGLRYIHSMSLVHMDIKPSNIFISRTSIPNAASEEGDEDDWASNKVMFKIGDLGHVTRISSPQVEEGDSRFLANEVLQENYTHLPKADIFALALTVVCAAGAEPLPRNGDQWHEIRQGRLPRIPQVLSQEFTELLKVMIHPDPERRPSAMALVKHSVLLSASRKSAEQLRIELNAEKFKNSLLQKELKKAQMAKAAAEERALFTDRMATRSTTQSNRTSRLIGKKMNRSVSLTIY
Runt-CBFb FRET – blocks binding of human RUNX1 Runt domain to CBFb | Q01196+Q13951 | Cerulean-Runt/Venus-CBFb FRET ratio 530/480, 1 h | inhibition, % at 20 µM | hit rate 0.46% among 220,000 | AID 1496;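 active = inhibition over about 50% at 20 µM in the single-dose screen, limit read from the data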;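 also: 0% = DMSO wells and 100% = excess unlabeled CBFb competitor control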
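Schedule: protein complex preformed 1 h, compound exposure 1 h, room temperature, dark; test system: Cerulean-labeled Runt domain protein; amount: 100 nM per protein; buffer or medium: Tris 50 mM pH 7.5, KCl, K2SO4, 0.01% BSA; read-out: loss of energy transfer signal; detection: FRET fluorescence; controls: 5 µM unlabeled CBFb as full-inhibition high control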
proKLK7 act – proKLK7 (human) activation, primary screen | P49862 | purified proKLK7, EDANS-DABCYL substrate fluorescence; 100% is mature enzyme control, 0% vehicle | activation, % at 7 µM | hit rate 0.9% among 370,000 | AID 652039;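 active = activation above the mean of all tested compounds plus 3 SD, computed per campaign excluding outliers beyond control limits, cut at about 13% in these data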
AI-2 QS modul – modulates the Vibrio harveyi AI-2 quorum sensing system | Vibrio harveyi JMH597 AI-2 luminescence/OD600 ratio, 9 h; hits give low values; strain lacks LuxN and CqsS sensors; 0 = neutral-control median | activity change, % at 7.5 µM | hit rate 0.4% among 300,000 | AID 2094; in the data active = activity change below about -75%, passing the limit was not always enough; inconclusive = no clear call, values can overlap the other calls;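 also: luminescence divided by OD600 gain over 9 h not by final OD600 alone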
proKLK7 act conf – proKLK7 activation, confirmation. shares compounds with proKLK7 act. purified proKLK7, EDANS-DABCYL substrate fluorescence; scaled: vehicle 0, mature enzyme 100. activation, % at 7 µM. hit rate 68% among 3,200. AID 686949;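 active = activation, as change over the incubation, above the mean of all tested compounds plus 3 SD, cut at about 13% in these data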
EDANS interfere – fluorescence interference counter-screen for KLK7 activators | EDANS-DABCYL substrate fluorescence interference, no enzyme, 4 h; solvent 0%, active enzyme control 100% | activation, % at 7 µM | hit rate 80% among 3,200 | shares compounds with proKLK7 act;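 active = activation above the all-compound mean plus 3 SD, ignoring values outside control-based bounds, cut at about 4.8% in these data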;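 also: value is the 4 h activation minus the activation read at time zero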
An asterisk follows results filed as active; ? = inconclusive; . = no result given. Shown are actives, neighbours in structure and some others; about 2.9% of the full set was active somewhere.

SMILES	RanGTP-Imp inh	Runt-SMMHC FRET	Wee1 stabilizer	Runt-CBFb FRET	proKLK7 act	AI-2 QS modul	proKLK7 act conf	EDANS interfere
COCCn1c(SCC(=O)NC(C)c2ccc(F)cc2)nc2ccccc21 (configuration not stated)	-3.5	.	.	.	-0.3	28.7	.	.
CN(Cc1ccccc1)CC1C2CCC(C2)C1O (configuration not stated)	.	.	.	.	-0.4	.	.	.
O=C(CCc1ccccc1)Nc1ccc2ccccc2n1	?	-1.6	4.1	-0.3	-0.1	-11.3	.	.
CC1(C)Cc2c(sc(NC(=O)c3ccc(C(=O)c4ccccc4)cc3)c2C#N)C(C)(C)N1	-0.1	.	.	.	15.0*	6.5	1.4	14.8*
CCOc1ccc(OCC(=O)Nc2ccc(S(=O)(=O)Nc3cc(C)nc(C)n3)cc2)cc1	2.1	-3.9	-2.9	1.5	0.8	12.7	.	.
O=[N+]([O-])c1cccc2[nH]ncc12	.	.	.	.	0.0	.	.	.
COc1cc(/C=C/C(=O)O)cc(OC)c1O	-1.3	.	.	.	20.8*	1.7	70.0*	79.2*
C=CCNc1sc(C(=O)c2cccs2)c(N)c1C#N	-6.1	82.8	1.0	0.7	86.8*	-10.9	5.8	-5.8
Nc1ccc(-c2nc3ccc(N)cc3[nH]2)cc1	3.3	5.6	-0.8	0.2	86.7*	6.1	69.4*	75.3*
O=C(c1cc([N+](=O)[O-])[nH]n1)N1CCSCC1	0.4	-8.0	-0.8	1.5	0.3	-6.6	.	.
O=C(O)COCC(=O)NCc1nc(-c2ccc(C(F)(F)F)cc2)no1	-3.5	-1.1	4.5	-0.1	0.2	-1.1	.	.
COC(=O)COc1cc(OCC(=O)OC)c2c(C)c(Cl)c(=O)oc2c1	-1.8	-3.3	0.7	-4.1	191.7*	-1.3	303.6*	277.2*
COc1ccc(CC(=O)OCC(=O)NC2CCCCC2)cc1OC	.	.	.	.	0.4	.	.	.
Cc1ccc(NC(=O)CN2C(=O)NC(C)(C3CC3)C2=O)cc1S(=O)(=O)N1CCCCC1 (configuration not stated)	.	.	.	.	0.3	.	.	.
CCN(CC(=O)NCc1cccs1)C(=O)/C=C/c1cc(OC)ccc1OC	.	.	.	.	66.9*	.	71.5*	70.8*
c1ccc(-c2nnc(SCc3ccncc3)o2)cc1	.	.	.	.	0.7	.	.	.
CCOC(=O)[C@]12CCCCC/C=C\1N(Cc1ccc(OC)cc1)C(=O)[C@H]2CC(=O)NCc1cccs1	.	.	.	.	1.0	.	.	.
Nc1ccccc1C(=O)Nc1nccs1	5.4	3.2	-4.4	3.7	50.1*	16.4	13.9*	15.8*
COc1ccc(C2C(C#N)=C(C)NC3=C2C(=O)CC(C)(C)C3)cc1 (configuration not stated)	-2.0	39.9	-0.2	16.8	20.6*	19.3	60.7*	66.1*
CCOC(=O)c1cc2c(=O)n3cccc(C)c3nc2n(C)c1=N	.	37.9	-0.2	11.5	.	.	.	.
Cc1cc(=O)n2cc(-c3ccccc3)nc2[nH]1	2.1	0.9	4.3	-1.9	16.2*	11.8	3.4	3.3
COc1ccc(C(=O)Nc2cccc(NC(=O)c3cccs3)c2)cc1OC	4.3	.	.	.	35.0*	15.3	22.2*	29.3*
CCc1ccc(C2=CC(c3cc(Br)ccc3F)n3ncnc3N2)cc1 (configuration not stated)	.	75.1*	4.2	-1.1	13.3*	.	3.6	4.9*
COc1cc(CCCN2C(=O)C(=O)NC[C@@H]2C(C)O)cc(OC)c1OC (some centres not stated)	5.0	-1.9	.	0.5	0.5	-5.4	.	.
COc1cc2c(cc1OC)C(Cc1ccc(O)cc1)N(C)CC2 (configuration not stated)	0.3	1.9	-0.5	-2.6	17.5*	1.1	68.3*	89.8*
O=C(c1cccs1)N1C(=O)c2cccc3cccc1c23	-0.2	-2.3	0.3	-0.2	31.9*	13.8	-1.4	-11.9
CN(C(=O)C1CCCO1)c1nnc(-c2cnccn2)s1 (configuration not stated)	-1.9	-1.7	-1.5	2.0	53.6*	11.4	39.3*	81.2*
